{"source": "ChEMBL document CHEMBL1759864", "about": "“Synthesis and proteasome inhibition of lithocholic acid derivatives” (Bioorg Med Chem Lett, 2011)", "note": "pIC50: −log10 of the molar value. Calls of active or inactive are those of the source. The rule behind the calls is not given here. Where a SMILES comes first, the peptide text is derived from it.", "data": [{"tested_on": "HeLa", "experiment": "Inhibition of proteasome activity in human HeLa cells transfected with UbG76V-GFP assessed as accumulation of ubiquitinG76V-GFP at 7.5 uM after 24 hrs by fluorescence microscopy", "in_short": "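HeLa cells stably expressing Ub^G76V-GFP, grown in DMEM with 10% heat-inactivated FBS at 37 °C, humidified. Cells seeded at 10,000 per well and exposed to compound at 7.5 µM for 24 h. Proteasome block is read as intracellular Ub^G76V-GFP accumulation (green fluorescence), documented by fluorescence microscopy against untreated cells.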", "values": [{"smiles": "C[C@H](CCC(=O)O)[C@H]1CC[C@H]2[C@@H]3CC[C@@H]4C[C@H](OC(=O)CC5(CC(=O)O)CCCC5)CC[C@]4(C)[C@H]3CC[C@]12C", "inhibition": "Active"}]}, {"tested_on": "not listed separately", "experiment": "Inhibition of chymotrypsin-like activity of 20S proteasome", "values": [{"smiles": "C[C@H](CCC(=O)O)[C@H]1CC[C@H]2[C@@H]3CC[C@@H]4C[C@H](OC(=O)COCC(=O)O)CC[C@]4(C)[C@H]3CC[C@]12C", "pIC50": 5.16}, {"smiles": "C[C@H](CCC(=O)O)[C@H]1CC[C@H]2[C@@H]3CC[C@@H]4C[C@H](OC(=O)c5ccccc5C(=O)O)CC[C@]4(C)[C@H]3CC[C@]12C", "pIC50": 5.07}, {"smiles": "C[C@H](CCC(=O)O)[C@H]1CC[C@H]2[C@@H]3CC[C@@H]4C[C@H](OC(=O)CCCCC(=O)O)CC[C@]4(C)[C@H]3CC[C@]12C", "pIC50": 5.46}, {"smiles": "CC(C(=O)O)C(C)C(=O)O[C@@H]1CC[C@@]2(C)[C@H](CC[C@@H]3[C@@H]2CC[C@]2(C)[C@@H]([C@H](C)CCC(=O)O)CC[C@@H]32)C1", "note": "(some centres not stated)", "pIC50": 5.24}, {"smiles": "COC(=O)CC[C@@H](C)[C@H]1CC[C@H]2[C@@H]3CC[C@@H]4C[C@H](O)CC[C@]4(C)[C@H]3CC[C@]12C", "inhibition": "inactive"}, {"smiles": "C[C@H](CCC(=O)O)[C@H]1CC[C@H]2[C@@H]3CC[C@@H]4C[C@H](OC(=O)CC5(CC(=O)O)CCCC5)CC[C@]4(C)[C@H]3CC[C@]12C", "pIC50": 5.66}, {"smiles": "CCOC(=O)CC[C@@H](C)[C@H]1CC[C@H]2[C@@H]3CC[C@@H]4C[C@H](O)CC[C@]4(C)[C@H]3CC[C@]12C", "inhibition": "inactive"}, {"smiles": "C[C@H](CCC(=O)O)[C@H]1CC[C@H]2[C@@H]3CC[C@@H]4C[C@H](O)CC[C@]4(C)[C@H]3CC[C@]12C", "note": "[LITHOCHOLIC ACID]", "pIC50": 4.74}, {"smiles": "C[C@H](CCC(=O)O)[C@H]1CC[C@H]2[C@@H]3CC[C@@H]4C[C@H](OC(=O)CCCCCC(=O)O)CC[C@]4(C)[C@H]3CC[C@]12C", "inhibition": "inactive"}, {"smiles": "C[C@H](CCC(=O)O)[C@H]1CC[C@H]2[C@@H]3CC[C@@H]4C[C@H](OC(=O)Cc5cccc(CC(=O)O)c5)CC[C@]4(C)[C@H]3CC[C@]12C", "pIC50": 5.72}, {"smiles": "C[C@H](CCC(=O)O)[C@H]1CC[C@H]2[C@@H]3CC[C@@H]4C[C@H](OC(=O)Cc5ccc(CC(=O)O)cc5)CC[C@]4(C)[C@H]3CC[C@]12C", "pIC50": 5.42}, {"smiles": "C[C@H](CCC(=O)O)[C@H]1CC[C@H]2[C@@H]3CC[C@@H]4C[C@H](OC(=O)CCC(=O)O)CC[C@]4(C)[C@H]3CC[C@]12C", "pIC50": 4.99}, {"smiles": "CC(CC(=O)O[C@@H]1CC[C@@]2(C)[C@H](CC[C@@H]3[C@@H]2CC[C@]2(C)[C@@H]([C@H](C)CCC(=O)O)CC[C@@H]32)C1)C(=O)O", "note": "(some centres not stated)", "pIC50": 4.94}, {"smiles": "C[C@H](CCC(=O)O)[C@H]1CC[C@H]2[C@@H]3CC[C@@H]4C[C@H](OC(=O)CCCC(=O)O)CC[C@]4(C)[C@H]3CC[C@]12C", "pIC50": 4.97}, {"smiles": "C[C@H](CCC(=O)O)[C@H]1CC[C@H]2[C@@H]3CC[C@@H]4C[C@H](OC(=O)[C@@H]5CCCC[C@H]5C(=O)O)CC[C@]4(C)[C@H]3CC[C@]12C", "pIC50": 5.07}, {"smiles": "CSCC[C@@H](C=O)NC(=O)[C@H](CC(C)C)NC(=O)[C@H](CC(C)C)NC(C)=O", "note": "(Ac-Leu-Leu-Met-aldehyde)", "pIC50": 5.28}, {"smiles": "COC(=O)CC[C@@H](C)[C@H]1CC[C@H]2[C@@H]3CC[C@@H]4C[C@H](OC(=O)CCCCCC(=O)O)CC[C@]4(C)[C@H]3CC[C@]12C", "inhibition": "inactive"}, {"smiles": "COC(=O)CC[C@@H](C)[C@H]1CC[C@H]2[C@@H]3CC[C@@H]4C[C@H](OC(=O)Cc5cccc(CC(=O)O)c5)CC[C@]4(C)[C@H]3CC[C@]12C", "inhibition": "inactive"}, {"smiles": "CCOC(=O)CC[C@@H](C)[C@H]1CC[C@H]2[C@@H]3CC[C@@H]4C[C@H](OC(=O)CCCCCC(=O)O)CC[C@]4(C)[C@H]3CC[C@]12C", "inhibition": "inactive"}]}, {"tested_on": "not listed separately", "experiment": "Inhibition of trypsin-like activity of 20S proteasome", "values": [{"smiles": "C[C@H](CCC(=O)O)[C@H]1CC[C@H]2[C@@H]3CC[C@@H]4C[C@H](OC(=O)Cc5cccc(CC(=O)O)c5)CC[C@]4(C)[C@H]3CC[C@]12C", "pIC50": 5.04}]}, {"biological_target": "not listed separately", "experiment": "Inhibition of caspase-like activity of 20S proteasome", "values": [{"smiles": "C[C@H](CCC(=O)O)[C@H]1CC[C@H]2[C@@H]3CC[C@@H]4C[C@H](OC(=O)Cc5cccc(CC(=O)O)c5)CC[C@]4(C)[C@H]3CC[C@]12C", "pIC50": 5.19}]}]}
